Measurements from different studies.
Each line is one published result; the experiments were not run side by side. pEC50, pIC50: −log10 of the molar value.
Organism: Leishmania major
Effect on: parasite growth
Setting: promastigote

Compound | assay | setting | quantity | value
CCCc1cn(CCN2CCN(C(=O)c3c(C)nc4ccc(Cl)cn34)CC2)nn1 | resazurin | 72 h | pIC50 | 3.32
O=S(=O)(c1ccc(-c2ccc3ncnc(Nc4ccc(OCc5ccccc5)c(Cl)c4)c3c2)cc1)N1CCOCC1 | resazurin |  | pEC50 | 6.33
C[C@@H]1[C@H](O)[C@@H](C)/C=C/C=C/C=C/C=C/C=C/C=C/C=C/[C@H](O[C@@H]2O[C@H](C)[C@@H](O)[C@H](N)[C@@H]2O)C[C@@H]2O[C@](O)(C[C@@H](O)C[C@@H](O)[C@H](O)CC[C@@H](O)C[C@@H](O)CC(=O)O[C@H]1C)C[C@H](O)[C@H]2C(=O)O |  |  | pIC50 | 6.08
CC(=O)Oc1ccc(-c2oc3cc(OC(C)=O)cc(O)c3c(=O)c2OC(C)=O)cc1 |  | 48 h | pIC50 | 4.83
C[C@@H]1[C@H](O)[C@@H](C)/C=C/C=C/C=C/C=C/C=C/C=C/C=C/[C@H](O[C@@H]2O[C@H](C)[C@@H](O)[C@H](N)[C@@H]2O)C[C@@H]2O[C@](O)(C[C@@H](O)C[C@@H](O)[C@H](O)CC[C@@H](O)C[C@@H](O)CC(=O)O[C@H]1C)C[C@H](O)[C@H]2C(=O)O |  | 24 h | pIC50 | 6.61
CCCCCCCCCc1cn(CCN2CCN(C(=O)c3c(C)nc4ccc(Cl)cn34)CC2)nn1 | resazurin | 72 h | pIC50 | 4.21
C[C@@H]1[C@H](O)[C@@H](C)/C=C/C=C/C=C/C=C/C=C/C=C/C=C/[C@H](O[C@@H]2O[C@H](C)[C@@H](O)[C@H](N)[C@@H]2O)C[C@@H]2O[C@](O)(C[C@@H](O)C[C@@H](O)[C@H](O)CC[C@@H](O)C[C@@H](O)CC(=O)O[C@H]1C)C[C@H](O)[C@H]2C(=O)O |  | 48 h | pIC50 | 5.43
Cc1nc2ccc(Cl)cn2c1C(=O)N1CCN(Cc2cn(-c3cccc(Cl)c3)nn2)CC1 | resazurin | 72 h | pIC50 | 4.33
CC1(C)OB(CC2c3ccccc3C(=O)N2C2CCCCC2)OC1(C)C (stereo not drawn) |  |  | pIC50 | 4.94
